Here are results for 3 compounds from PMC3698492 (Scientific Reports, 2013).

Data set [1] relates to Drosophila first instar larvae. Briefly: Liquid food feeding assay. It counts as in vivo, Drosophila melanogaster. The settings on record: for dose-response verification: 14 secondary screen hits chosen for dose-response curve.
In data set [2] the test system is Drosophila larvae. Briefly: Solid food feeding assay. It counts as in vivo, Drosophila melanogaster. The method in brief:
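Larvae aged 0–2 h were fed 17 h at 25°C and 70% humidity on cornmeal-agar-molasses food containing 0.05% bromophenol blue plus solvent or test compound. Individual larvae were imaged, and digestive-tract optical density was measured. Values were normalized to same-day solvent-treated larvae and reported as mean ± s.e.m.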

For data set [3], the system named is Drosophila larvae. Briefly: Larval locomotion. In kind it is in vivo, Drosophila melanogaster.
The next data set concerns the target T1, 5-HT2A (Drosophila melanogaster, UniProt Q9VN38).
T1 sequence (Q9VN38 1-868): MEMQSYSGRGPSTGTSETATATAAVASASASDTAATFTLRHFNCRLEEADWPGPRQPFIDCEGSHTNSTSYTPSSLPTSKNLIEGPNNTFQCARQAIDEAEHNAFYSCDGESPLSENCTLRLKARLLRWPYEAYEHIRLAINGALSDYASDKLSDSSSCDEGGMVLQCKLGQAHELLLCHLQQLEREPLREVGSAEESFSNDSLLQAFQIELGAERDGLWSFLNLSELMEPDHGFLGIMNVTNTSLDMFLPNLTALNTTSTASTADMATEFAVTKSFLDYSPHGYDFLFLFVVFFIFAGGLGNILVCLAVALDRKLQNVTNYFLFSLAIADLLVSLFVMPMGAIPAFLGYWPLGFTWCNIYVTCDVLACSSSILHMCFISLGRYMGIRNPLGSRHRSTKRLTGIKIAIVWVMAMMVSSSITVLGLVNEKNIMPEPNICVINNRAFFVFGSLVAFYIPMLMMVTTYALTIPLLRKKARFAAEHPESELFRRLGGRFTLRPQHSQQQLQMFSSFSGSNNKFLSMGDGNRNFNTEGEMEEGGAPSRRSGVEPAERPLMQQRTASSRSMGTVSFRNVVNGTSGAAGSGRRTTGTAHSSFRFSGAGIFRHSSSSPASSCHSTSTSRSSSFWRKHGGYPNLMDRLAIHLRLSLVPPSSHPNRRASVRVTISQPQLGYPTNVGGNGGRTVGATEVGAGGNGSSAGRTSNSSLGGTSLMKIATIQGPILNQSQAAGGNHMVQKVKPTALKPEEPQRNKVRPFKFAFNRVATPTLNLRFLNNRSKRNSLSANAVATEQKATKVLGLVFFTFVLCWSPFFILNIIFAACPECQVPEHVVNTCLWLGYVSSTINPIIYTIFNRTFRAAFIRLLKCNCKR
Briefly: Calcium imaging of receptor expressed in HEK-293T cells. It counts as cell-based. The conditions noted are these: 100 μM metitepine; stated for all 5-HT receptors.

Another data set has as its target T2, 5-HT2B (Drosophila melanogaster, UniProt Q8INQ6).
T2 sequence (Q8INQ6 1-904): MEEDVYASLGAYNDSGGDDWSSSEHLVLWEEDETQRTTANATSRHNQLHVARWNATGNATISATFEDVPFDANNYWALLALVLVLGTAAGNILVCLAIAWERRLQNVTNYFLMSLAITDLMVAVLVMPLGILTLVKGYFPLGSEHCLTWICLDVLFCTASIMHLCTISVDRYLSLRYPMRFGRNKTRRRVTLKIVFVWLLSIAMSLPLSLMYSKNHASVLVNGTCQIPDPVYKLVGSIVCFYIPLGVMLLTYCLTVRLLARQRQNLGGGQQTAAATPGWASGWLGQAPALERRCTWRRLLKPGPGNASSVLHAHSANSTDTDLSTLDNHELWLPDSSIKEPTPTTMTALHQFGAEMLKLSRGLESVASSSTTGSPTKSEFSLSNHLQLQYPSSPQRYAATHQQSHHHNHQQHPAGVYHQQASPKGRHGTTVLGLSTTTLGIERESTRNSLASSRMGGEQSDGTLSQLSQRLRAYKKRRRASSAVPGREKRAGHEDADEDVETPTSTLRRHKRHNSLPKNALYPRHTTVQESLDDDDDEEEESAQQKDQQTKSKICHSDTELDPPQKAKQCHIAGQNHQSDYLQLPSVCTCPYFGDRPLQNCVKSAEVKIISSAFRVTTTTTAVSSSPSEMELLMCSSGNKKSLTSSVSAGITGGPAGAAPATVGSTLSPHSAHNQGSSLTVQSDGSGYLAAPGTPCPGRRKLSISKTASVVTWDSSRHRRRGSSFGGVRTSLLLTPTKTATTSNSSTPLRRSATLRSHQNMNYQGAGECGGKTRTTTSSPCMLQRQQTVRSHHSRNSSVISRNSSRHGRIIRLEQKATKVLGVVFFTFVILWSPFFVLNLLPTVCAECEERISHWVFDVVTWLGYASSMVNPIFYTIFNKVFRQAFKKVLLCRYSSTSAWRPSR
The data set is described as above. The settings on record: 100 μM metitepine; stated for all 5-HT receptors. In kind it is cell-based.

Another data set concerns the target T3, 5-HT1B (Drosophila melanogaster, UniProt P28286).
T3 sequence (P28286 1-617): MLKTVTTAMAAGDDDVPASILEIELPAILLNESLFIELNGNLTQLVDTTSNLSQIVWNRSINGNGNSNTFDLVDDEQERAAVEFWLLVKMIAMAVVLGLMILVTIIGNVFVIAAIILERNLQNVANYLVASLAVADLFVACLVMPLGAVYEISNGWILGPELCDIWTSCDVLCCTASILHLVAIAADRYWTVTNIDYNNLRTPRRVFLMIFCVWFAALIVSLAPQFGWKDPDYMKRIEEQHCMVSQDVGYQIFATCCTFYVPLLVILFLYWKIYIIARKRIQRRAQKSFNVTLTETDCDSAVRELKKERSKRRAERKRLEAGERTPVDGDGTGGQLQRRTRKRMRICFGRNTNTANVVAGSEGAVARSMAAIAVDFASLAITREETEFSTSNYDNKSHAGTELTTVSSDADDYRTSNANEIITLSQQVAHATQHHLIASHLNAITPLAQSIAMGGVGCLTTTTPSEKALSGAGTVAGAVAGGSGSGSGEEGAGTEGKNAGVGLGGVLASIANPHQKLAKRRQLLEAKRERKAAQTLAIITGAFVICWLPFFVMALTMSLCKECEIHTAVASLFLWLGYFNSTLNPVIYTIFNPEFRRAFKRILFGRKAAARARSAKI
The data set is described as above. In kind it is cell-based.

For a further data set, the system named is HEK-293T cells. Briefly: ATP control after metitepine treatment. The conditions noted are these: 100 μM metitepine; ATP activated all cells afterwards. In kind it is cell-based.
The test system of the next data set is C. elegans. The conditions noted are these: different small molecule screen; cited from earlier work.
The target of a further data set is T4, 5-HT7 (Drosophila melanogaster, UniProt P20905).
T4 sequence (P20905 1-564): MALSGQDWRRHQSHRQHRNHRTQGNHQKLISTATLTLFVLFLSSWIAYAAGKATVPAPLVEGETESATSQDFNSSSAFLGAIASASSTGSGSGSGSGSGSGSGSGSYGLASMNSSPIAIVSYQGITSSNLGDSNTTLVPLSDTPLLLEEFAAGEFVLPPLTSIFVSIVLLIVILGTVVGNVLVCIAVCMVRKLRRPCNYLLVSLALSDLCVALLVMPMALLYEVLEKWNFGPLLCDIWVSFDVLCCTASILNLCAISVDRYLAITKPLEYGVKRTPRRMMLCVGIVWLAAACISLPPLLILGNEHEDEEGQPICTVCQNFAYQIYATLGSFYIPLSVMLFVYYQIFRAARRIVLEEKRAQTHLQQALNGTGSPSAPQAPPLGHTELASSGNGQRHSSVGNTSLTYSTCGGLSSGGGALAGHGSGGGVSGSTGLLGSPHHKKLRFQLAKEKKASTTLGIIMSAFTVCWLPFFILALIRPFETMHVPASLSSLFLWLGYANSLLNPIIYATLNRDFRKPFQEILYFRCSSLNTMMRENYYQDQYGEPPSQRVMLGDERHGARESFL
Briefly: Calcium imaging of receptor expressed in HEK-293T cells. In kind it is cell-based. The settings on record: 100 μM metitepine; stated for all 5-HT receptors.

Another data set deals with T5, 5-HT1A (Drosophila melanogaster, UniProt P28285).
T5 sequence (P28285 1-834): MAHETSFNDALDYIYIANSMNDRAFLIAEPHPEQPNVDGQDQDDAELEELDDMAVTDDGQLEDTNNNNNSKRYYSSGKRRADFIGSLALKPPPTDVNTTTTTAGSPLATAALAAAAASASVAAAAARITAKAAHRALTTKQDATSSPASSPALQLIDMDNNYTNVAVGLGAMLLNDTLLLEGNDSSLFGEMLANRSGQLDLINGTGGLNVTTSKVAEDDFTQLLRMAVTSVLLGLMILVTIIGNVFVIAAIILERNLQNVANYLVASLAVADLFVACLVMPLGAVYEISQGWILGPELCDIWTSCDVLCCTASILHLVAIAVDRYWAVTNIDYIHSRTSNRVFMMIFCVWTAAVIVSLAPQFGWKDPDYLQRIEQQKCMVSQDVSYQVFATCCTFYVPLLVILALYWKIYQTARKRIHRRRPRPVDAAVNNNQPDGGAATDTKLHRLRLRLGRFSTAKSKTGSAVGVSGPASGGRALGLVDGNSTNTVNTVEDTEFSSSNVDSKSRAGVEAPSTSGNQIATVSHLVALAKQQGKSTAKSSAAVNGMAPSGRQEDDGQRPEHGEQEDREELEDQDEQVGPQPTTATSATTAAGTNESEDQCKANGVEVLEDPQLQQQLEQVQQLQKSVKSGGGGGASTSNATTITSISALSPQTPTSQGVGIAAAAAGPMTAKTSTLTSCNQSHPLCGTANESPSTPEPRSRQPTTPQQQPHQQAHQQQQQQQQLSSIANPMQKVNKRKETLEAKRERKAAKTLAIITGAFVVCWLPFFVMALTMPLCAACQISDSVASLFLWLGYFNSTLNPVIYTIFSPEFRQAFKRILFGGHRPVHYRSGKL
Described as above. In kind it is cell-based. The conditions noted are these: 100 μM metitepine; stated for all 5-HT receptors.

Each structure is given as a SMILES string.

As usually defined, the IC50 is the concentration that inhibits the measured activity by half. Take `CSc1ccc2c(c1)C(N1CCN(C)CC1)Cc1ccccc1S2` (centres unmarked) [Metitepine]: the “food accumulation immediately after exposure” value in data set [1] (0-h recovery) is “reduced food accumulation”. Besides, in data set [1], the dose-response verification entry was “showed reliable dose-dependent responses”. For the same compound, the “anorectic effect 4 hours after treatment” value in data set [1] (4 h recovery) is listed as “not evident”. The “food intake 24 hours after treatment” value in data set [1] (24 h recovery, rebound from drug-induced fasting) was “ate significantly more”. For the same compound, in data set [1] (liquid food with fluorescein, increasing effects at 50 and 100 μM), the “threshold concentration for efficacy” value came out at 10 µM. The “duration of anorectic effect after treatment” value in data set [1] (recovery time course after metitepine treatment) was 2 h. The “solid food accumulation in digestive tract” value in the data set with Drosophila larvae [2] (cornmeal-agar-molasses diet with bromophenol blue, 100 μM (Fig. 3a)) is reported as “accumulated less solid food”. In the data set on Drosophila larvae [2] (solid food with bromophenol blue, optical density of gut), the threshold efficacy dose was found to be 50 µM. Moreover, in the data set with Drosophila larvae [3] (100 μM in solid food, 17 hours, agar surface), the crawling speed result is recorded as “crawled at the same speed as solvent treated controls”. Moreover, the “responses to 5-HT in presence of drug” value is “dramatically suppressed or completely abolished” at 5-HT2A; “dramatically suppressed or completely abolished” on 5-HT2B; “dramatically suppressed or completely abolished” at 5-HT1B (100 μM metitepine, stated for all 5-HT receptors); “dramatically suppressed or completely abolished” on 5-HT7; “dramatically suppressed or completely abolished” at 5-HT1A. The IC50 at 5-HT1B is 58 µM. Also, the “cell survival after treatment” value with HEK-293T cells is “did not kill the cells”. The lifespan entry with C. elegans was “extends lifespan”.
For the compound `COC(=O)[C@H]1[C@H]2C[C@@H]3c4[nH]c5cc(OC)ccc5c4CCN3C[C@H]2C[C@@H](OC(=O)c2cc(OC)c(OC)c(OC)c2)[C@@H]1OC` [Reserpine], in [1], the dose-response verification entry is given as “showed reliable dose-dependent responses”. In addition, the larval locomotion entry with Drosophila larvae [3] (at concentrations as low as 10 μM, data not shown) is recorded as “dramatically reduced larval locomotion”.
On to `C[C@@H]1C[C@@H]([C@H](O)CC2CC(=O)NC(=O)C2)C(=O)[C@@H](C)C1` [cycloheximide], for which the “feeding in pilot screen” value in [1] (pilot screen, tested individually at 20 μg/ml, data not shown) is “inhibited feeding”.
